Where only a bound is given, the exact number is not on record here.

Data set [1] in a line: Plasma concentration of LY-354740 in rats after oral administration of compound at a dose of 5 mg equiv 1/kg at 1 hr. The format is ADME. The note with it: rat. Summed up:
(§1)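 Male Fischer 344 rats (190–250 g), fasted overnight, food returned ~4 h postdose; single oral dose of prodrug molar-equivalent to 5 mg/kg parent, in pH 2.5 20 mM KHPO₄. Blood drawn at 0.5, 1 and 3 h; plasma stored at –20 °C or below until analysis. Three plasma samples per time point; parent and prodrug measured.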

Data set [2] in a line: Plasma concentration of LY-354740 in rats after oral administration of compound at a dose of 5 mg equiv 1/kg at 0.5 hr. The format is ADME. The note with it: rat. The method in brief: as §1
A short description of data set [3]: Area under concentration of compound in rats at a dose of 5 mg equiv 1/kg. The format is ADME. The note with it: rat, in vivo. Summed up:
as §1

For the next data set, the system named is Caco-2. The data set is described as follows: Inhibition of radiolabeled glycylsarcosine (Gly-Sar) uptake into Caco-2 cells done for 15 min at 37 degree C with compound. It counts as functional, cell-based. Conditions: Homo sapiens, Caco-2, 0.25 h.
A short description of data set [4]: Plasma concentration of LY-354740 in rats after oral administration of compound at a dose of 5 mg equiv 1/kg at 3 hr. Conditions: rat. It counts as ADME. The method in brief: as §1
Data set [5] in a line: Inhibition of radiolabeled glycylsarcosine (Gly-Sar) uptake into chinese hamster ovary cells transfected with human PepT1 (CHO/hPepT1) done for 5-20 min at 37 degree C with compound. It counts as functional, cell-based. The note with it: Cricetulus griseus.
The test system of data set [6] is Rattus norvegicus. Briefly: Onset of suppression of startle of compound in rat fear-potentiated startle assay at an oral dose of 0.01 and 0.1 mg/kg. It counts as functional. The method in brief: (§2)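 Fed rats dosed orally. Three-day protocol: day 1 baseline startle (30 × 120 dB), groups of n = 8. Day 2 conditioning: 10 light (5 s)–shock (0.5 mA, 500 ms) pairings. Day 3, 24 h later: 20 noise-alone and 20 light+noise trials. Compound given at set pretreatment times before testing. Diazepam 0.6 mg/kg ip, 30 min pre-test, as positive control. MED = lowest dose with p < 0.05 versus control.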

The target of data set [7] is Metabotropic glutamate receptor 3 (Homo sapiens, UniProt Q14832). Briefly: Inhibition of [3H]LY-341,495 binding to recombinant human mGlu3 receptors.
The subject of data set [8] is Rattus norvegicus. Briefly: Minimally effective dose for suppression of startle in rat fear-potentiated startle assay, p.o. The format is functional. The note with it: po, read-out: MED. Summed up:
as §2

The subject of data set [9] is Rattus norvegicus. Briefly: Duration of suppression of compound in rat fear-potentiated startle assay at an oral dose of 0.1 mg/kg. The format is functional. Summed up: as §2
The target of data set [10] is Metabotropic glutamate receptor 2 (Rattus norvegicus, UniProt P31421). Briefly: Inhibition of [3H]LY-341,495 binding to mGlu2 receptors of rat brain.
Data set [11] has as its system Rattus norvegicus. Briefly: Duration of suppression of compound in rat fear-potentiated startle assay at an oral dose of 0.01 mg/kg; Range = 4-8 h. It counts as functional. The method in brief:
as §2

In data set [12] the target is Metabotropic glutamate receptor 2 (Homo sapiens, UniProt Q14416). Briefly: Inhibition of [3H]LY-341,495 binding to recombinant human mGlu2 receptors.
Data set [13] can be described thus: Plasma concentration of the prodrug and LY-354740 against the metabotropic glutamate receptor in rats after an oral dose of corresponding prodrug in 5 mg equiv 1/kg at 3 houre. It counts as ADME. Conditions: rat. The method in brief:
as §1

Data set [14] has as its system Rattus norvegicus. The data set is described as follows: Minimally effective dose for suppression of startle in rat fear-potentiated startle assay, p.o.; Range = 0.3-3.0 mg/kg. Conditions: po, read-out: MED. It counts as functional.
The subject of data set [15] is Rattus norvegicus. Briefly: Onset of suppression of startle of compound in rat fear-potentiated startle assay at an oral dose of 3.0 mg/kg. The format is functional.
Data set [16] relates to Rattus norvegicus. The data set is described as follows: Duration of suppression of compound in rat fear-potentiated startle assay at an oral dose of 3.0 mg/kg; Range = 8-24 h. The format is functional.

Chain of Metabotropic glutamate receptor 2 (Homo sapiens, UniProt Q14416) (Q14416 whole entry): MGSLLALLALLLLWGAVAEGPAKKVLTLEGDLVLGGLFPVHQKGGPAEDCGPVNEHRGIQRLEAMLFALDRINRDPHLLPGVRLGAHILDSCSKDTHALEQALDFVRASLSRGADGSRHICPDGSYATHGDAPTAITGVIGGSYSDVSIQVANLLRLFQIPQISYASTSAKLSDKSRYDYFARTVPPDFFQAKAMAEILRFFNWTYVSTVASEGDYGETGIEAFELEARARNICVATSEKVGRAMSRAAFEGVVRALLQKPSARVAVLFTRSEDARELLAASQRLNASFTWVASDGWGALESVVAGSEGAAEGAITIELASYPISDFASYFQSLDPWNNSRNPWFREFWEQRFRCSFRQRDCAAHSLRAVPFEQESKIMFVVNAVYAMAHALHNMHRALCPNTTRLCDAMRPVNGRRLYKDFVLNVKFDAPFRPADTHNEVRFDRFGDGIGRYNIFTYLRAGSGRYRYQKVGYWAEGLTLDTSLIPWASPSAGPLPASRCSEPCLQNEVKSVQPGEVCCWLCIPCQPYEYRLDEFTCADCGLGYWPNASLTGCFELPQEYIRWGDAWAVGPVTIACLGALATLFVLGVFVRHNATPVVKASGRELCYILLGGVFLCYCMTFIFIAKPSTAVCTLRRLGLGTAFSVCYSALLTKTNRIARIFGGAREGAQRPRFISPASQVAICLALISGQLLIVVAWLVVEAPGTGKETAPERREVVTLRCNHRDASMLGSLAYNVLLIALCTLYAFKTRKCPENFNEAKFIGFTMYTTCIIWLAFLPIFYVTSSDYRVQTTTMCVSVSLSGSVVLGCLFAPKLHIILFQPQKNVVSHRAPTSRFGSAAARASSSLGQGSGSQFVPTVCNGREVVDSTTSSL
Chain of Metabotropic glutamate receptor 3 (Q14832 whole entry): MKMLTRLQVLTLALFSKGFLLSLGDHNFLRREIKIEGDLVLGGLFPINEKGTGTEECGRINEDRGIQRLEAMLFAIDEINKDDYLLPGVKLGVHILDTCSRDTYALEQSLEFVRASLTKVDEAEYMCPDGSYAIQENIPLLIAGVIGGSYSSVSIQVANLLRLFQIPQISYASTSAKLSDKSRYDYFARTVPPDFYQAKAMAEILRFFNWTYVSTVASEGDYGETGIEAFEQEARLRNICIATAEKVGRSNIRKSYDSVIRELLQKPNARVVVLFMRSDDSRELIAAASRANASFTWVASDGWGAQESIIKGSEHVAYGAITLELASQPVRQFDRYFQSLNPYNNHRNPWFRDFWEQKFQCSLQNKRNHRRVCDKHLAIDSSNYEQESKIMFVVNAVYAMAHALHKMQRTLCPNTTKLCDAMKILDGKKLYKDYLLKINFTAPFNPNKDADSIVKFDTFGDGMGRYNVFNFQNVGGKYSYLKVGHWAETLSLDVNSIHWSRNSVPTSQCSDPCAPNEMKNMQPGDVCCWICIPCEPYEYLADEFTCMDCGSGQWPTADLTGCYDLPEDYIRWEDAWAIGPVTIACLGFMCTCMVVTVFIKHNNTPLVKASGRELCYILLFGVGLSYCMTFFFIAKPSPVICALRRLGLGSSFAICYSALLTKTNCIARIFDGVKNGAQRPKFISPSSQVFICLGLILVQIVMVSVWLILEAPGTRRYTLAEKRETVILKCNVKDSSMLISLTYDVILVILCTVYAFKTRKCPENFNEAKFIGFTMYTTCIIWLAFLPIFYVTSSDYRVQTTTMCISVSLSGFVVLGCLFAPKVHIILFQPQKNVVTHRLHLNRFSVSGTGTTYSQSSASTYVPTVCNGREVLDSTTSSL
Chain of Metabotropic glutamate receptor 2 (Rattus norvegicus, UniProt P31421) (P31421 whole entry): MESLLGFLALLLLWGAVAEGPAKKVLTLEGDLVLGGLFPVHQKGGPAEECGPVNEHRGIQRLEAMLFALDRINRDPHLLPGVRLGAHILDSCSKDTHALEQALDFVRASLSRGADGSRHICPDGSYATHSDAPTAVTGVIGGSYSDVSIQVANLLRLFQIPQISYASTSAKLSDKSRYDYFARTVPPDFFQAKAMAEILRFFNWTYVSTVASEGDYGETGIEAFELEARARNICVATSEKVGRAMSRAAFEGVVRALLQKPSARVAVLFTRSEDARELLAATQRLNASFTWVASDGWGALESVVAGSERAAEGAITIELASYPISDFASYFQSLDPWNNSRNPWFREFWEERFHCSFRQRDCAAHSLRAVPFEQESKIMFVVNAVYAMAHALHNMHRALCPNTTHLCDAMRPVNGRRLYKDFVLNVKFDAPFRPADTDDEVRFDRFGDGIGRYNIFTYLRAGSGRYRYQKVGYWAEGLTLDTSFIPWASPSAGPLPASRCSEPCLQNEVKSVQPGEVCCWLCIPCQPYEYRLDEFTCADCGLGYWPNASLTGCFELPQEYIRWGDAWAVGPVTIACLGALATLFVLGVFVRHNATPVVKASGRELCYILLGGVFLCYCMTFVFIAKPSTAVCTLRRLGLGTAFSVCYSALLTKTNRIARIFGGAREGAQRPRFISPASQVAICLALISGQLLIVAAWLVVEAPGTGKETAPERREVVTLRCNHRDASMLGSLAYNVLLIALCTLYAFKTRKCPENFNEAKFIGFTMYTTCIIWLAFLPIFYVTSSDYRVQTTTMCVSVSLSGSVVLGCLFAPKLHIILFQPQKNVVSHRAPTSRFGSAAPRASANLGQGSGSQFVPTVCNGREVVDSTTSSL

Consider `N[C@@]1(C(=O)N[C@@H](Cc2ccccc2)C(=O)O)CC[C@H]2[C@H](C(=O)O)[C@H]21`, for which the Plasma concentration in [1] was 45 ng/mL; in [2], 20 ng/mL; in data set [4], 10 ng/mL. For the same compound, in data set [3], the AUC amounted to 11400 ng·h/mL. For the same compound, the results for the IC50 (in the data set with Caco-2; in data set [5]) were 2.68 mM and 1.54 mM, respectively.

As to `Cl.NCCCC[C@H](N)C(=O)N[C@@]1(C(=O)O)CC[C@H]2[C@H](C(=O)O)[C@H]21`, the Plasma concentration in data set [1] is 147 ng/mL; in data set [2] it was 74 ng/mL; in data set [4], 246 ng/mL.

Consider `CC(C)C[C@H](NC(=O)[C@]1(NC(=O)[C@H](C)N)CCC2C1[C@H]2C(=O)O)C(=O)O` (stereo not given in full), for which the Plasma concentration in data set [1] is 26 ng/mL; in [2], 44 ng/mL; in data set [4], 55 ng/mL. Also, the results for the IC50 (in the data set on Caco-2; in [5]) were 3.05 mM and 1.34 mM, respectively.

For `CC(C)C[C@H](N)C(=O)N[C@@]1(C(=O)O)CC[C@H]2[C@H](C(=O)O)[C@H]21.Cl`, the Plasma concentration in data set [1] turned out to be 4323 ng/mL; in data set [2], 4488 ng/mL; in data set [4], 1152 ng/mL. Besides, the AUC in data set [3] worked out at 0 ng·h/mL. Moreover, the IC50 with Caco-2 came out at 5.01 mM; in data set [5] it was 1.43 mM.

With `CSCC[C@H](NC(=O)[C@]1(N)CC[C@H]2[C@H](C(=O)O)[C@H]21)C(=O)O`, the Plasma concentration worked out at 808 ng/mL in data set [1], 602 ng/mL in data set [2] and 889 ng/mL in data set [4]. In data set [3], the AUC turned out to be 16600 ng·h/mL.

In the case of `CC(C)C[C@H](NC(=O)[C@]1(N)CC[C@H]2[C@H](C(=O)O)[C@H]21)C(=O)O`, the figures for the Plasma concentration in data set [1], in [2] and in data set [4] were 798 ng/mL, 450 ng/mL and 919 ng/mL, respectively. In data set [3], the AUC came out at 21300 ng·h/mL. Also, the IC50 in the data set on Caco-2 was above 10 mM; in data set [5] it was 0.62 mM.

On to `N[C@@]1(C(=O)NCC(=O)O)CC[C@H]2[C@H](C(=O)O)[C@H]21`, for which the Plasma concentration in [2] was 19 ng/mL.

For `C[C@H](N)C(=O)N[C@@]1(C(=O)O)CC[C@H]2[C@H](C(=O)O)[C@H]21.Cl` [TALAGLUMETAD HYDROCHLORIDE], the Onset entry in the data set with Rattus norvegicus [6] is “<=1 hr”. Moreover, the values for the Plasma concentration in data set [1], in [2] and in data set [4] were 3381 ng/mL, 3732 ng/mL and 1770 ng/mL, respectively. The results for the Ki in data set [7], in [10] and in [12] were above 0.01 mM, above 0.01 mM and above 10000 nM, respectively. Besides, in [3], the AUC amounted to 0 ng·h/mL. Further, the minimal effective dose in the data set with Rattus norvegicus [8] was 0.01 mg/kg. Besides, the results for the Duration entry in the data set with Rattus norvegicus [9] and in the data set with Rattus norvegicus [11] were “>=24 hr” and 8 h, respectively. The IC50 stood at 0.3 mM in the data set with Caco-2 and 0.12 mM in data set [5].

For `C[C@H](N)C(=O)N[C@@H](C)C(=O)N[C@@]1(C(=O)O)CC[C@H]2[C@H](C(=O)O)[C@H]21.Cl`, the Plasma concentration in [1] amounted to 1554 ng/mL; in [2] it was 3620 ng/mL; in [4], 734 ng/mL. Besides, the IC50 turned out to be 7.29 mM with Caco-2 and 2.88 mM in [5].

For `Cl.N[C@@H](CO)C(=O)N[C@@]1(C(=O)O)CC[C@H]2[C@H](C(=O)O)[C@H]21`, the values for the Plasma concentration in data set [1] and in data set [2] were 1365 ng/mL and 1497 ng/mL, respectively.

Take `Cl.O=C(O)[C@H]1[C@@H]2CC[C@@](NC(=O)[C@@H]3CCCN3)(C(=O)O)[C@@H]21`: the Plasma concentration in data set [1] turned out to be 455 ng/mL; in data set [13], 670 ng/mL; in data set [2] it was 319 ng/mL.

With `CC[C@H](C)[C@H](N)C(=O)N[C@@]1(C(=O)O)CC[C@H]2[C@H](C(=O)O)[C@H]21.Cl`, the Plasma concentration in data set [1] stood at 1457 ng/mL; in data set [2], 2009 ng/mL; in data set [4], 2032 ng/mL.

With `Cl.N[C@@H](Cc1ccc(O)cc1)C(=O)N[C@@]1(C(=O)O)CC[C@H]2[C@H](C(=O)O)[C@H]21`, the Plasma concentration worked out at 2163 ng/mL in [1] and 1915 ng/mL in data set [2].

Take `CC(C)[C@H](NC(=O)[C@]1(N)CC[C@H]2[C@H](C(=O)O)[C@H]21)C(=O)O`: the Plasma concentration was determined as 17 ng/mL in [1], 10 ng/mL in data set [2] and 10 ng/mL in data set [4].

As for `CC[C@H](C)[C@H](NC(=O)[C@]1(N)CC[C@H]2[C@H](C(=O)O)[C@H]21)C(=O)O`, the Plasma concentration came out at 34 ng/mL in data set [1], 18 ng/mL in data set [2] and 20 ng/mL in data set [4].

`CC(C)C[C@@H](N)C(=O)N[C@@]1(C(=O)O)CC[C@H]2[C@H](C(=O)O)[C@H]21.Cl`: the results for the Plasma concentration in data set [1], in [2] and in data set [4] were 894 ng/mL, 1478 ng/mL and 877 ng/mL, respectively. Further, the IC50 in the data set on Caco-2 turned out to be 6.31 mM; in data set [5], 1.7 mM.

In the case of `Cl.NCC(=O)N[C@@]1(C(=O)O)CC[C@H]2[C@H](C(=O)O)[C@H]21`, the Plasma concentration worked out at 1992 ng/mL in data set [1] and 1707 ng/mL in data set [2].

As to `CC(C)[C@H](N)C(=O)N[C@@]1(C(=O)O)CC[C@H]2[C@H](C(=O)O)[C@H]21.Cl`, the Plasma concentration in data set [1] is 2124 ng/mL; in [2], 2387 ng/mL; in data set [4], 1136 ng/mL.

As to `N[C@@]1(C(=O)N[C@@H](Cc2ccc(O)cc2)C(=O)O)CC[C@H]2[C@H](C(=O)O)[C@H]21`, the Plasma concentration in [1] was 44 ng/mL; in data set [2], 30 ng/mL; in data set [4], 124 ng/mL.

As for `CSCC[C@H](N)C(=O)N[C@@]1(C(=O)O)CC[C@H]2[C@H](C(=O)O)[C@H]21.Cl`, the Plasma concentration in data set [1] amounted to 2107 ng/mL; in data set [2] it was 3720 ng/mL.

Regarding `N[C@@]1(C(=O)O)CC[C@H]2[C@H](C(=O)O)[C@H]21`, in the data set with Rattus norvegicus [14], the minimal effective dose came to 3 mg/kg. Moreover, the Ki came to 0.000126 mM in data set [7] and 84.7 nM in data set [12]. The Onset entry in the data set with Rattus norvegicus [15] is on record as “<=1 hr”. Besides, the IC50 was above 10 mM in the data set on Caco-2 and above 19 mM in data set [5]. In addition, the Duration in the data set on Rattus norvegicus [16] came to 24 h.

Turning to `C[C@@H](N)C(=O)N[C@@]1(C(=O)O)CC[C@H]2[C@H](C(=O)O)[C@H]21.Cl`, the values for the Plasma concentration in data set [1], in [2] and in [4] were 191 ng/mL, 81 ng/mL and 525 ng/mL, respectively. Also, the IC50 with Caco-2 was above 10 mM; in data set [5], 6.66 mM.

`Cl.N[C@@H](Cc1ccccc1)C(=O)N[C@@]1(C(=O)O)CC[C@H]2[C@H](C(=O)O)[C@H]21`: the Plasma concentration worked out at 2763 ng/mL in data set [1], 1710 ng/mL in data set [2] and 1274 ng/mL in data set [4]. In addition, the AUC in data set [3] came to 194 ng·h/mL. For the same compound, the values for the IC50 (in the data set on Caco-2; in [5]) were 0.42 mM and 0.52 mM, respectively.

On to `N[C@@]1(C(=O)N[C@@H](CO)C(=O)O)CC[C@H]2[C@H](C(=O)O)[C@H]21`, for which the Plasma concentration in data set [2] was found to be 36 ng/mL; in data set [4] it was 53 ng/mL.

The term AUC denotes concentration integrated over time. One may read the IC50 as the concentration that inhibits the measured activity by half. Usually Ki stands for the equilibrium dissociation constant of an inhibitor or competing ligand from its target.

The record behind these values is ChEMBL document CHEMBL1145166, “Dipeptides as effective prodrugs of the unnatural amino acid (+)-2-aminobicyclo[3.1.0]hexane-2,6-dicarboxylic acid (LY354740), a selective group II metabotropic glutamate receptor agonist” (J Med Chem, 2005).
